Our source for the IC50 values is ChEMBL document CHEMBL1122479, “Nucleic acid related compounds. 40. Synthesis and biological activities of 5-alkynyluracil nucleosides” (1983).

Assay type in all cases: functional
The subject of assay [1] is L1210. Briefly: Concentration required to reduce leukemia L1210 cell growth […]. The note with it: Mus musculus, read-out: ID50 (the source's name).
The subject of assay [2] is PRK. Briefly: Concentration required to reduce Herpes simplex virus type 2 induced cytopathogenicity in primary rabbit kidney (PRK) cell cultures. The note with it: Human alphaherpesvirus 2, PRK; read-out: ID50 (the source's name).
In assay [3] the test system is PRK. Briefly: Inhibitory activity against incorporation of deoxy-[methyl.3H-]-thymidine (dThd) into the DNA of uninfected primary rabbit kidney (PRK) cell cultures. Conditions: Oryctolagus cuniculus, read-out: ID50 (the source's name). The method in brief:
(§1)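 Uninfected primary rabbit kidney cells were used as a cytotoxicity measure. Incorporation of [methyl-3H]dThd or [1',2'-3H]dUrd into cellular DNA was followed with compound present.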

Assay [4] concerns PRK. Briefly: Concentration required to reduce Herpes simplex virus type 1 induced cytopathogenicity in primary rabbit kidney (PRK) cell cultures. The note with it: Human alphaherpesvirus 1, PRK; read-out: ID50 (the source's name). For orientation: Damage to the host cells serves as the signal in cytopathic effect assays.
Assay [5] concerns PRK. Briefly: Inhibitory activity against incorporation of deoxy-[1',2'-3H]uridine (dUrd) into the DNA of uninfected primary rabbit kidney (PRK) cell cultures. The note with it: Oryctolagus cuniculus, read-out: ID50 (the source's name). The method in brief:
as §1

Assay [6] relates to PRK. Briefly: Concentration required to reduce Vaccinia virus induced cytopathogenicity in primary rabbit kidney (PRK) cell cultures. Conditions: Orthopoxvirus vaccinia, read-out: ID50 (the source's name).
Assay [7] relates to L1210. Briefly: Inhibitory activity against incorporation of deoxy-[methyl.3H-]-thymidine (dThd) into the DNA of murine leukemia L1210 cell cultures. The note with it: Mus musculus, read-out: ID50 (the source's name).

SMILES strings stand for the structures. In brackets after ≈: the same amount, converted by molar mass.

For `CCC#Cc1cn([C@H]2C[C@H](O)[C@@H](CO)O2)c(=O)[nH]c1=O`, the IC50 is over 1000 µg/mL in the assay with L1210 [1]; 32 µg/mL (≈ 114 µM) in the assay with PRK [2]; 13 µg/mL (≈ 46.4 µM) with PRK [3]; 4 µg/mL (≈ 14.3 µM) in the assay with PRK [4]; 2 µg/mL (≈ 7.14 µM) in the assay on PRK [5]; 7 µg/mL (≈ 25 µM) in the assay on PRK [6].
Regarding `Cc1ccc(S(=O)(=O)OCCC#Cc2cn([C@H]3C[C@H](O)[C@@H](CO)O3)c(=O)[nH]c2=O)cc1`, the IC50 is over 200 µg/mL in the assay on L1210 [1]; 63 µg/mL (≈ 140 µM) with PRK [2]; 13 µg/mL (≈ 28.9 µM) in the assay with PRK [3]; 112 µg/mL (≈ 249 µM) in the assay on L1210 [7]; 33 µg/mL (≈ 73.3 µM) in the assay with PRK [4]; 44 µg/mL (≈ 97.7 µM) with PRK [5]. The IC50 in the assay on PRK [6] stood at 10 µg/mL (≈ 22.2 µM).
`COCC#Cc1cn([C@H]2C[C@H](O)[C@@H](CO)O2)c(=O)[nH]c1=O`: the IC50 worked out at 254 µg/mL (≈ 857 µM) in the assay with L1210 [1]; 2 µg/mL (≈ 6.75 µM) in the assay with PRK [2]; 16 µg/mL (≈ 54 µM) in the assay on PRK [3]; 1 µg/mL (≈ 3.38 µM) in the assay on PRK [4]; 2 µg/mL (≈ 6.75 µM) in the assay on PRK [5]; 2 µg/mL (≈ 6.75 µM) with PRK [6].
As for `CCCC/C=C\c1cn([C@H]2C[C@H](O)[C@@H](CO)O2)c(=O)[nH]c1=O`, the IC50 with L1210 [1] was 361 µg/mL (≈ 1160 µM); in the assay on PRK [2], over 200 µg/mL; in the assay with PRK [3], 5 µg/mL (≈ 16.1 µM); in the assay on L1210 [7], 39 µg/mL (≈ 126 µM); in the assay with PRK [4], over 400 µg/mL; with PRK [5] it was 34 µg/mL (≈ 110 µM). The IC50 with PRK [6] was over 400 µg/mL.
On to `C#Cc1cn([C@H]2C[C@H](O)[C@@H](CO)O2)c(=O)[nH]c1=O`, for which the IC50 was found to be 0.09 µg/mL (≈ 0.357 µM) in the assay with L1210 [1]; 1 µg/mL (≈ 3.96 µM) in the assay with PRK [2]; 3 µg/mL (≈ 11.9 µM) in the assay with PRK [3]; 0.5 µg/mL (≈ 1.98 µM) with PRK [4]; 0.05 µg/mL (≈ 0.198 µM) with PRK [5]; 0.1 µg/mL (≈ 0.396 µM) with PRK [6].
With `CC#Cc1cn([C@H]2C[C@H](O)[C@@H](CO)O2)c(=O)[nH]c1=O`, the IC50 with L1210 [1] stood at 164 µg/mL (≈ 616 µM); with PRK [2], 0.7 µg/mL (≈ 2.63 µM); in the assay with PRK [3], 3 µg/mL (≈ 11.3 µM); with PRK [4], 0.3 µg/mL (≈ 1.13 µM); in the assay with PRK [5], 0.7 µg/mL (≈ 2.63 µM); with PRK [6], 0.4 µg/mL (≈ 1.5 µM).
`O=c1[nH]c(=O)n([C@H]2C[C@H](O)[C@@H](CO)O2)cc1C#Cc1ccccc1`: the IC50 in the assay with L1210 [1] is 494 µg/mL (≈ 1500 µM); with PRK [2], over 400 µg/mL; with PRK [3], 23 µg/mL (≈ 70.1 µM); with L1210 [7], 120 µg/mL (≈ 365 µM); in the assay with PRK [4], over 400 µg/mL; in the assay with PRK [5], 77 µg/mL (≈ 235 µM). Further, in the assay with PRK [6], the IC50 was over 400 µg/mL.
Turning to `CC(C)(C)C#Cc1cn([C@H]2C[C@H](O)[C@@H](CO)O2)c(=O)[nH]c1=O`, the IC50 worked out at 287 µg/mL (≈ 931 µM) in the assay with L1210 [1]; 19 µg/mL (≈ 61.6 µM) with PRK [2]; 6 µg/mL (≈ 19.5 µM) in the assay on PRK [3]; 4 µg/mL (≈ 13 µM) in the assay with PRK [4]; 2 µg/mL (≈ 6.49 µM) in the assay on PRK [5]; 7 µg/mL (≈ 22.7 µM) in the assay on PRK [6].
On to `CCCCC#Cc1cn([C@H]2C[C@H](O)[C@@H](CO)O2)c(=O)[nH]c1=O`, for which the IC50 in the assay with L1210 [1] came out at 1000 µg/mL (≈ 3240 µM); in the assay with PRK [2], 350 µg/mL (≈ 1140 µM); with PRK [3] it was 45 µg/mL (≈ 146 µM); with L1210 [7] it was 47 µg/mL (≈ 152 µM); in the assay with PRK [4], 108 µg/mL (≈ 350 µM); with PRK [5], 59 µg/mL (≈ 191 µM). Also, the IC50 in the assay on PRK [6] amounted to 45 µg/mL (≈ 146 µM).
With `O=c1[nH]c(=O)n([C@H]2C[C@H](O)[C@@H](CO)O2)cc1C#CCCCO`, the IC50 with L1210 [1] is 280 µg/mL (≈ 902 µM); with PRK [2] it was over 400 µg/mL; with PRK [3], over 200 µg/mL; in the assay on PRK [4] it was over 400 µg/mL; with PRK [5] it was over 156 µg/mL; in the assay with PRK [6] it was 125 µg/mL (≈ 403 µM).
As to `CCCCCCc1cn([C@H]2C[C@H](O)[C@@H](CO)O2)c(=O)[nH]c1=O`, the IC50 with L1210 [1] came to 301 µg/mL (≈ 964 µM); in the assay on PRK [2], 350 µg/mL (≈ 1120 µM); with PRK [3], 7 µg/mL (≈ 22.4 µM); in the assay with PRK [4], 400 µg/mL (≈ 1280 µM); in the assay with PRK [5] it was 52 µg/mL (≈ 166 µM); in the assay on PRK [6], 300 µg/mL (≈ 960 µM).
Take `CCCCCC#Cc1cn([C@H]2C[C@H](O)[C@@H](CO)O2)c(=O)[nH]c1=O`: the IC50 with L1210 [1] was 219 µg/mL (≈ 679 µM); with PRK [2], over 400 µg/mL; in the assay on PRK [3], 9 µg/mL (≈ 27.9 µM); in the assay with L1210 [7], 45 µg/mL (≈ 140 µM); in the assay on PRK [4] it was over 400 µg/mL; in the assay on PRK [5], 33 µg/mL (≈ 102 µM). Also, the IC50 in the assay with PRK [6] worked out at 70 µg/mL (≈ 217 µM).
For `O=c1[nH]c(=O)n([C@H]2C[C@H](O)[C@@H](CO)O2)cc1C#CCO`, the IC50 was over 1000 µg/mL with L1210 [1]; 37 µg/mL (≈ 131 µM) in the assay on PRK [2]; 68 µg/mL (≈ 241 µM) in the assay with PRK [3]; 36 µg/mL (≈ 128 µM) with PRK [4]; 8 µg/mL (≈ 28.3 µM) in the assay on PRK [5]; 10 µg/mL (≈ 35.4 µM) in the assay with PRK [6].
Consider `O=c1[nH]c(=O)n([C@H]2C[C@H](O)[C@@H](CO)O2)cc1C#CCCO`, for which the IC50 with L1210 [1] is over 1000 µg/mL; in the assay with PRK [2], 47 µg/mL (≈ 159 µM); with PRK [3] it was 73 µg/mL (≈ 246 µM); in the assay with PRK [4], 18 µg/mL (≈ 60.8 µM); with PRK [5], 13 µg/mL (≈ 43.9 µM); in the assay with PRK [6] it was 10 µg/mL (≈ 33.8 µM).
As for `CCCC#Cc1cn([C@H]2C[C@H](O)[C@@H](CO)O2)c(=O)[nH]c1=O`, the IC50 in the assay with L1210 [1] was over 1000 µg/mL; in the assay with PRK [2], 90 µg/mL (≈ 306 µM); in the assay with PRK [3], 9 µg/mL (≈ 30.6 µM); in the assay with PRK [4] it was 4 µg/mL (≈ 13.6 µM); in the assay with PRK [5] it was 3 µg/mL (≈ 10.2 µM); in the assay with PRK [6], 7 µg/mL (≈ 23.8 µM).
`CC(C)(C)C#Cc1cn(C2O[C@H](CO)[C@@H](O)[C@H]2O)c(=O)[nH]c1=O` (some centres not stated): the IC50 with PRK [2] is over 400 µg/mL; in the assay on PRK [3], over 400 µg/mL; in the assay with L1210 [7], over 1000 µg/mL; in the assay on PRK [4] it was over 400 µg/mL; in the assay with PRK [5], over 400 µg/mL; in the assay with PRK [6] it was over 400 µg/mL.
Regarding `CCC#Cc1cn(C2O[C@H](CO)[C@@H](O)[C@@H]2O)c(=O)[nH]c1=O` (some centres not stated), the IC50 was over 1000 µg/mL in the assay with L1210 [1]; over 400 µg/mL with PRK [2]; 120 µg/mL (≈ 405 µM) in the assay on PRK [3]; over 1000 µg/mL in the assay with L1210 [7]; 200 µg/mL (≈ 675 µM) in the assay with PRK [4]; 215 µg/mL (≈ 726 µM) in the assay on PRK [5]. Also, the IC50 with PRK [6] is over 400 µg/mL.
In the case of `CC#Cc1cn(C2O[C@H](CO)[C@@H](O)[C@@H]2O)c(=O)[nH]c1=O` (some centres not stated), the IC50 in the assay with L1210 [1] is 36 µg/mL (≈ 128 µM); in the assay on PRK [2], 50 µg/mL (≈ 177 µM); with PRK [3], 92 µg/mL (≈ 326 µM); in the assay on L1210 [7] it was over 1000 µg/mL; in the assay with PRK [4], 20 µg/mL (≈ 70.9 µM); in the assay on PRK [5] it was over 100 µg/mL. In addition, in the assay on PRK [6], the IC50 turned out to be 200 µg/mL (≈ 709 µM).
Consider `O=c1[nH]c(=O)n([C@H]2C[C@H](O)[C@@H](CO)O2)cc1/C=C/Br` [BRIVUDINE], for which the IC50 with L1210 [1] turned out to be 0.001 µg/mL (≈ 0.003 µM); in the assay on PRK [2] it was 2.5 µg/mL (≈ 7.5 µM); in the assay with PRK [3], 90 µg/mL (≈ 270 µM); in the assay with PRK [4], 0.007 µg/mL (≈ 0.021 µM); in the assay on PRK [5] it was 25 µg/mL (≈ 75 µM); in the assay on PRK [6] it was 5 µg/mL (≈ 15 µM).
For the compound `O=c1[nH]c(=O)n([C@H]2C[C@H](O)[C@@H](CO)O2)cc1I` [IDOXURIDINE], the IC50 is 61 µg/mL (≈ 172 µM) in the assay on L1210 [1]; 0.3 µg/mL (≈ 0.847 µM) with PRK [2]; 1.5 µg/mL (≈ 4.24 µM) in the assay with PRK [3]; 0.15 µg/mL (≈ 0.424 µM) in the assay with PRK [4]; 0.12 µg/mL (≈ 0.339 µM) in the assay on PRK [5]; 0.2 µg/mL (≈ 0.565 µM) in the assay on PRK [6].
